GSTO1 inh: inhibitors of recombinant GSTO1, primary screen, counter-screen for RBBP9 inhibitor project, biochemical, fluorescence polarization; activity-based probe fluorescence polarization; inhibition, % at 5.96 µM; AID 1974, 2009; Glutathione S-transferase omega-1 (Homo sapiens), P78417; hit rate 1.1% among 300,000;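 active means inhibition above the campaign mean inhibition plus 3 SD, cut at about 35% in these data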;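 further: 0% = GSTO1-1 with DMSO and 100% = wells lacking GSTO1-1 enzyme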
RBBP9 inhibitor: human RBBP9 inhibitors, primary screen, biochemical, fluorescence polarization, FP-Rh probe, HTS | Serine hydrolase RBBP9 (Homo sapiens), O75884 | recombinant RBBP9 | inhibition, % at 7.94 µM | hit rate 0.2% among 220,000 | AID 1515, 2009;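 active means inhibition above the campaign mean of all tested compounds plus 3 SD, cut at about 14% in these data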;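 further: plate controls were DMSO wells with RBBP9 for no effect and wells lacking RBBP9 protein for full effect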
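Test system: recombinant human RBBP9; Timing: 30 min then 45 min, 25 °C; Detection: fluorescence polarization; Control set: RBBP9 with DMSO as uninhibited control, no-protein wells as full inhibition; Compound dosing: one concentration, 7.94 µM nominal, 0.794% DMSO; Probe or stimulus: FP-Rh activity-based probe, 375 nM before mixing.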
PAD4 inh: human PAD4 inhibitors, primary screen, biochemical, fluorescence polarization, 1536-well format | inhibition, % at 6.36 µM | recombinant PAD4, RCA probe fluorescence polarization | Protein-arginine deiminase type-4 (Homo sapiens), Q9UM07 | hit rate 0.41% among 330,000;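 active means percent inhibition above a cutoff equal to the mean of all tested compounds plus 3 SD, cut at about 15% in these data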;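 further: 0% = PAD4 with RCA probe and DMSO and 100% = probe without PAD4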
Target sequence (Q9UM07 whole entry, looked up): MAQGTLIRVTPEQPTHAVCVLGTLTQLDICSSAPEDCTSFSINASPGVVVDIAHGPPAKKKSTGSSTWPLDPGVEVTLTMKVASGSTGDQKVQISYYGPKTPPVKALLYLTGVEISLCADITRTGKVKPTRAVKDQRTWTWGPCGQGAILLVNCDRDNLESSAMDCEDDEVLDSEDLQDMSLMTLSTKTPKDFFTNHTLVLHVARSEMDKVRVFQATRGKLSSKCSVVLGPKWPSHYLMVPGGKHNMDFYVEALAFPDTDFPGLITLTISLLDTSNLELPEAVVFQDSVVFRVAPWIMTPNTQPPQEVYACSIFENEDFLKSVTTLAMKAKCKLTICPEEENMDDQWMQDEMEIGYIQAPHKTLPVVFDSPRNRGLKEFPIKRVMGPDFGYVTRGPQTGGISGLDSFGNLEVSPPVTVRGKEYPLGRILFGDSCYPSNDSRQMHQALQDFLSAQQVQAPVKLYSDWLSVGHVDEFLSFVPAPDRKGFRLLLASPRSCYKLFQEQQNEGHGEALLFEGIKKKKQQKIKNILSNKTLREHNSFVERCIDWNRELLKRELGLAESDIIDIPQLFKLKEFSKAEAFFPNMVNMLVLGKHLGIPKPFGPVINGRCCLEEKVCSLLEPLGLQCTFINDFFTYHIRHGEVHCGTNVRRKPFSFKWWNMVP
Fam108B inh: mouse Fam108B serine hydrolase inhibitors, primary screen, counter-screen for RBBP9 inhibitor project, biochemical, fluorescence polarization; recombinant Fam108B, FP-Rh probe fluorescence polarization; hit rate 0.33% among 300,000; inhibition, % at 9.51 µM;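 active means inhibition above the screen mean inhibition plus 3 SD, computed separately per campaign, cut at about 18% in these data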;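 further: inhibitors lower polarization as less probe binds the enzyme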
PRMT1 FP inh: PRMT1 methyltransferase inhibitors, primary screen, biochemical, fluorescence polarization | AID 652257, 2013 | hit rate 1.3% among 370,000 | recombinant PRMT1, activity-based probe fluorescence polarization | inhibition, % at 2.79 µM | Protein arginine N-methyltransferase 1 (Homo sapiens), Q99873;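 active means inhibition above about 21% made by adding two undisclosed values, limit read from the data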
PME-1 inh: PME-1 inhibitors via competitive probe labeling, primary screen, biochemical, fluorescence polarization, FP-Rh probe, HTS; recombinant PME-1; Protein phosphatase methylesterase 1 (Homo sapiens), Q9Y570; inhibition, % at 5.9 µM; hit rate 0.53% among 320,000; AID 2130, 2009;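 active means inhibition above the campaign mean of all compounds plus 3 SD, cut at about 26% in these data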;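 further: competitive labeling of PME-1 active site by serine hydrolase directed probe; 0% = PME-1 with DMSO and 100% = wells lacking PME-1 enzyme; inhibitors block probe labeling so polarization falls and inhibition rises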
GSTO1 inh conf: GSTO1 inhibitor hit confirmation, counter-screen for RBBP9 inhibitor project, biochemical, fluorescence polarization, triplicate. shares compounds with GSTO1 inh. recombinant GSTO1, probe fluorescence polarization. inhibition, % at 5.96 µM. hit rate 54% among 2,400. AID 2176, 2009;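 active means inhibition above the primary screen's cutoff, its mean inhibition plus 3 SD, cut at about 35% in these data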;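 further: loss of polarization as inhibitors block binding of rhodamine sulfonate ester activity probe; 0% = GSTO1 with DMSO and 100% = wells lacking GSTO1 enzyme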
GSTO1 recomb ABPP: inhibitors of purified human GSTO1, late-stage follow-up, biochemical, gel ABPP, SE-Rh probe, percent inhibition; inhibition, % at 1 µM; recombinant GSTO1, gel ABPP SE-Rh probe fluorescence; shares compounds with GSTO1 inh; hit rate 30% among 130;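 active means inhibition of the enzyme GSTO1 above about 75%, limit read from the data; inactive means inhibition below that limit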
Numbers without * were called inactive; nt = no result given. Compounds with a hit are over-represented: about 2.3% of the library has one in this group of screens.

SMILES	GSTO1 inh	RBBP9 inhibitor	PAD4 inh	Fam108B inh	PRMT1 FP inh	PME-1 inh	GSTO1 inh conf	others
CC(=O)NN1C(=O)/C(=C\c2ccc(Br)o2)SC1=S	69*	-6	-33	4	21	-28	79*
CCOc1cc(/C=C2\C(=O)N(CCc3ccc(OC)c(OC)c3)C(C)=C2C(=O)OC)ccc1O	43*	9	-11	1	26*	-4	-2
Cc1cnc(NC(=O)CSc2ccccc2)s1	4	-2	-2	4	0	1	nt
S=c1[nH]nc(-c2ccncc2)n1/N=C/C=C/c1ccccc1	2	-12	0	2	4	2	nt
CC(CNc1ccccc1O)C(=O)O (centres undefined)	45*	2	-7	2	23*	-4	7
CC1CCc2c(sc3nc(C(C)(C)C)nc(N4CCN(C(=O)CCl)CC4)c23)C1 (centres undefined)	73*	nt	7	4	3	1	74*	GSTO1 recomb ABPP=70
CN1CCN(C2=C(NS(=O)(=O)c3ccccc3)C(=O)c3ccccc3C2=O)CC1	46*	nt	1	2	nt	-2	10
Fc1ccc(-n2c(-c3ccc4ccccc4n3)n[nH]c2=S)cc1Cl	6	2	1	1	5	3	nt
CC1CCCCN1CCCNc1ccc(C(CC(N)=O)NC(=O)Cc2ccc(Br)cc2)cc1[N+](=O)[O-] (centres undefined)	5	nt	2	-6	-1	-6	nt
Cc1ccc(C(=O)NNC(=O)c2ccc(Br)s2)cc1S(=O)(=O)N1CCOCC1	nt	nt	1	nt	-3	-6	nt
O=S(=O)(c1ccc2ccccc2c1)N(CC1CO1)c1ccccc1 (centres undefined)	70*	-5	3	1	1	5	92*	GSTO1 recomb ABPP=26
O=C(O)CC(CC(=O)O)c1ccsc1	nt	nt	-3	nt	0	3	nt
CCOc1cccc(CNn2cnnc2)c1OCc1ccccc1Cl	2	-8	2	4	-3	2	nt
c1ccc2c3c([nH]c2c1)-c1[nH]ncc1CC3	74*	6	7	5	0	11	11
COc1ccc(C(=O)Oc2ccc(C(C)=O)cc2)c(OC)c1	-9	-6	3	3	-1	-3	nt
Cc1cc(/C=C2\SC(=S)NC2=O)c(C)n1C1CC1	40*	14	-5	2	6	-1	51*
O=C(CNc1cccc2ccccc12)N/N=C/c1ccc(C(=O)O)cc1	-10	4	1	11	3	14	nt
Cc1cccc(NC(=O)CSc2nc(N)cc(N)n2)c1	6	-1	9	3	2	3	nt
O=S(=O)(Nc1ccc(NS(=O)(=O)c2ccccc2)c2ccccc12)c1ccccc1	nt	nt	nt	nt	-4	nt	nt
Cc1ccc(C(=O)Nc2nnc(CC(=O)N/N=C/c3ccc(O)c(O)c3)s2)cc1	38*	nt	-12	18	-2	29*	31
CCCN1CCC(=O)N([C@H](CSc2ccc(Br)cc2)c2ccccc2)CC1	53*	nt	1	4	-3	-6	8
CC1(C(=O)NC2CCCCC2)CCC(=O)N1Cc1cccnc1 (centres undefined)	52*	-8	1	2	3	1	5
Cc1sc2nc(SCC(=O)Nc3ccc(S(N)(=O)=O)cc3)[nH]c(=O)c2c1C	-15	nt	-2	1	0	1	nt
O=c1[nH]c2ccc(Br)cc2c(-c2ccccc2)c1CN1CCOCC1	64*	0	5	0	8	1	2

Source: PubChem BioAssay (The Scripps Research Institute Molecular Screening Center)
